Assay results collected from several papers.
Lines come from different studies, so protocols differ.
RPS6KA4 C-terminal kinase domain: Ribosomal protein S6 kinase alpha-4, C-terminal kinase domain (RPS6KA4, Homo sapiens, UniProt O75676)
RPS6KA4 N-terminal kinase domain: Ribosomal protein S6 kinase alpha-4, N-terminal kinase domain (RPS6KA4, Homo sapiens, UniProt O75676)
RPS6KA4: Ribosomal protein S6 kinase alpha-4 (RPS6KA4, Homo sapiens, UniProt O75676)

For CN(C)c1nccc(-c2cnn3ncccc23)n1, the remaining binding was 84% (RPS6KA4 C-terminal kinase domain; binding; competition with immobilised ligand; 1 µM).
The inhibition of c1ccc(CNc2nc(N3CCOc4ccccc43)nc3c2CCCC3)cc1 is reported as 2.6% (RPS6KA4 N-terminal kinase domain; target engagement in cells; inhibitor; chemoproteomics; 20 mM).
Cc1ccc(NC(=O)c2ccc(C)c(C(F)(F)F)c2)cc1C#Cc1nn(C2CCC(O)CC2)c2ncnc(N)c12 (stereo not shown) gave a remaining signal of 70% (RPS6KA4; cell-free assay; 10 µM).
CCOc1cc(-c2nncn2C)ccc1Nc1ncc2cc(C)nc(NCC(C)(C)C)c2n1 has an inhibition of less than 15% (RPS6KA4; enzyme activity; inhibitor; FRET; 1 µM).
With CC(C)(C)c1nc2c(s1)c1nc(N)ncc1c1ccc(NS(=O)(=O)c3c(F)cccc3F)c(F)c12 the remaining activity was 84% (RPS6KA4; enzyme activity; inhibitor; radiometric; 1 µM).
For C[C@H](NC(=O)c1cnc2n1[C@](C)(Cc1ccc(C#N)cc1)C(=O)N2c1cc(Cl)c(F)c(Cl)c1)C(=O)NC1(c2ccccn2)CC1, the remaining binding was 92% (RPS6KA4 C-terminal kinase domain; cell-free assay; competition with immobilised ligand; 1 µM).
For O=C1NC(=O)c2cc(Nc3ccc(F)cc3)c(Nc3ccc(F)cc3)cc21, the remaining signal was 102% (RPS6KA4; cell-free assay; 0.5 µM).
CCCOc1ccc(OC)c(F)c1C(=O)c1ccc(C(=O)N[C@@H]2CNC[C@H]2NC(=O)c2ccc3[nH]ncc3c2)cc1 gave a remaining activity of 4% (RPS6KA4; enzyme activity; inhibitor; 10 µM).
CCN(CC)c1ccc(C2=NNC(=O)CC2C)cc1[N+](=O)[O-] (stereo not shown) gave a remaining activity of 82% (RPS6KA4; enzyme activity; inhibitor; 10 µM).
CNC(=O)c1cc(Oc2ccc(NC(=O)Nc3ccc(Cl)c(C(F)(F)F)c3)cc2)ccn1 has a remaining signal of 97.7% (RPS6KA4; cell-free assay; 0.5 µM).
With CO[C@H]1CC[C@H](CNc2ccc(S(=O)(=O)NC(=O)c3ccc(N4CCN(CC5=C(c6ccc(Cl)cc6)CC(C)(C)CC5)CC4)cc3Oc3cnc4[nH]ccc4c3)cc2[N+](=O)[O-])CC1 the remaining binding was 95% (RPS6KA4 N-terminal kinase domain; cell-free assay; competition with immobilised ligand; 1 µM).
Cc1ccc(C(=O)Nc2ccc(CN3CCN(C)CC3)c(C(F)(F)F)c2)cc1C#Cc1cnc2cccnn12 has an activity vs control of 100% (RPS6KA4; enzyme activity; inhibitor; 23.5 nM).
With Cn1cncc1C1=CN(c2ncnc3[nH]cnc23)CCS1 the inhibition was 13.3% (RPS6KA4; enzyme activity; inhibitor; radiometric; 50 nM).
CN1CC(Oc2cnc(C#N)cc2-c2ccn3nc(NC(=O)C4CC4)cc3c2)C1 gave an inhibition of -1% (RPS6KA4; enzyme activity; inhibitor; 1 µM).
The remaining binding of CCS(=O)(=O)c1cc2cc(C[C@@](O)(CC(C)(C)c3ccc(F)cc3C(N)=O)C(F)(F)F)[nH]c2cn1 is reported as 78% (RPS6KA4 N-terminal kinase domain; cell-free assay; competition with immobilised ligand; 1 µM).
With N[C@@H]1CCN(c2nccc(-c3cnn4ncccc34)n2)C1 the remaining binding was 100% (RPS6KA4 N-terminal kinase domain; binding; competition with immobilised ligand; 1 µM).
With Cc1cc(-n2nc(Cc3cc(F)cc(C(F)(F)F)c3)nc2C)ccc1C(N)=O the remaining binding was 95% (RPS6KA4 N-terminal kinase domain; cell-free assay; competition with immobilised ligand; 1 µM).
CN(C)c1nccc(-c2cnc3ncccn23)n1 gave a remaining binding of 80% (RPS6KA4 N-terminal kinase domain; binding; competition with immobilised ligand; 1 µM).
With CC/C(=N\NC(=O)NCc1cccc(O)c1)c1ccc(O)c(C)c1O the inhibition was 59.4% (RPS6KA4; enzyme activity; inhibitor; 0.1 µM).
The remaining binding of O=C(N[C@H]1CCCCC/C=C\C2C[C@@]2(C(=O)O)NC(=O)[C@@H]2C[C@@H](Oc3ccncc3)CN2C1=O)OC1CCCC1 (stereo partly shown) is reported as 100% (RPS6KA4 N-terminal kinase domain; binding; competition with immobilised ligand; 1 µM).
Cc1sc(C(=O)NC2COC2)cc1-n1cc(NC(=O)Nc2c(F)cccc2Cl)cn1 has a remaining activity of 105% (RPS6KA4; enzyme activity; inhibitor; 10 µM).
CC(C)(O)[C@H]1CC[C@H](Nc2ccc3ncc(-c4cccc(C(F)(F)F)c4)n3n2)CC1 gave a remaining activity of 92.4% (RPS6KA4; enzyme activity; inhibitor; 1 µM).
Cc1cc(C)c(-n2ccn3nc(-c4cccnc4)cc23)cc1NC(=O)c1cc(C#N)cc(S(F)(F)(F)(F)F)c1 has a remaining binding of 100% (RPS6KA4 N-terminal kinase domain; cell-free assay; competition with immobilised ligand; 0.1 µM).
For Nc1ncnc2occ(-c3ccc(NC(=O)Nc4cc(C(F)(F)F)ccc4F)cc3)c12, the remaining signal was 68% (RPS6KA4 C-terminal kinase domain; cell-free assay; inhibitor; 20 µM).
Cc1ccc(Nc2nccc(N(C)c3ccc4c(C)n(C)nc4c3)n2)cc1S(N)(=O)=O has a remaining activity of 102% (RPS6KA4; enzyme activity; inhibitor; 0.5 µM).
Cc1nc(Cc2cccc(C(F)(F)F)c2)sc1-c1ccc(C(N)=O)nc1 has a remaining binding of 100% (RPS6KA4 C-terminal kinase domain; cell-free assay; competition with immobilised ligand; 1 µM).
The inhibition of CNc1cccc2cc(C(=O)Nc3ccc(C(=O)O)cc3)c(=O)[nH]c12 is reported as 8.2% (RPS6KA4; enzyme activity; inhibitor; 10 µM).
For COc1cc2ncnc(Nc3ccc(Oc4ccccc4)cc3C)c2cc1OC, the inhibition was 1% (RPS6KA4; enzyme activity; inhibitor; 1 µM).
For O=C1Nc2ccc(Cl)cc2C1=Cc1cc(Cl)c(O)c(Cl)c1, the remaining signal was 98% (RPS6KA4; cell-free assay; 0.5 µM).
With CC(=O)N1CCC(c2ccc(C(=O)NC(=N)N)cc2C(F)(F)F)CC1 the remaining binding was 100% (RPS6KA4 C-terminal kinase domain; cell-free assay; competition with immobilised ligand; 1 µM).
C[C@@H]1CCN(c2nccc(-c3cnn4ncccc34)n2)C1 has a remaining binding of 60% (RPS6KA4 N-terminal kinase domain; binding; competition with immobilised ligand; 1 µM).
